Key:
[1] = test system: MCF7; assay: Antitumour activity against human MCF7 cells xenografted in nude BALB/c mouse assessed as tumour growth inhibition at 5 mg/kg, ip administered for 34 days relative to control; assay type: functional; conditions: 816 h, time 34 day, read-out: TGI
[2] = test system: MCF7; assay: Induction apoptosis in human MCF7 cells assessed as necrotic cells at 2.5 uM incubated for 24 hrs by Annexin-FTTC/PI staining based flow cytometric analysis (reference value: 0.11%); assay type: functional
[3] = Toxicity in nude BALB/c mouse xenografted with human MCF7 cells assessed as liver weight at 2.5 to 10 mg/kg, ip administered for 34 days; assay type: organism-based; conditions: in vivo, 816 h, dose 2.5-10 mg/kg, time 34 day
Outline: (§1)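 Nude BALB/c females bearing subcutaneous MCF-7 xenografts were dosed ip once daily for 34 days at 2.5, 5.0 or 10 mg/kg, with saline vehicle (100 µL) as control. Body weight was recorded every 2 days. After euthanasia by cervical dislocation, heart, liver, spleen and kidney were removed and weighed.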

[4] = Binding affinity to 5'-biotin-d [GCGTCCACCCTCCCTGCCCCGCCGCCCCCCCITCTCCCAGC]-3' i-motif DNA (unknown origin) assessed as decrease in positive peak by CD spectroscopy; conditions: dose 2-10 equiv
Outline: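 CD spectra: oligomers at 2 μM final, in BPES pH 5.5 (i-motif) or Tris-HCl pH 7.4 (G-quadruplex). Samples were annealed (95 °C 5 min, slow cool, 4 °C overnight), then titrated with increasing compound. Spectra were recorded at 25 °C over 230–330 nm in a 1 mm cuvette, buffer-subtracted, averaged and smoothed.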

[5] = test system: MCF7; assay: Antitumour activity against human MCF7 cells xenografted in nude BALB/c mouse assessed as tumour growth inhibition at 10 mg/kg, ip administered for 34 days relative to control; assay type: functional; conditions: 816 h, time 34 day, read-out: TGI
[6] = test system: MCF7; assay: Cytotoxicity against human MCF7 cells assessed as reduction in cell viability after 48 hrs by xcCELLigence RTCA analysis; assay type: functional, cell-based; conditions: MCF7, 48 h
Outline: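 xCELLigence RTCA: MCF-7 cells were cultured on E-plates about 16 h, then treated with 0.625, 1.25, 2.5 μM compound or DMSO. Impedance was monitored for 90 h.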

[7] = Toxicity in nude BALB/c mouse xenografted with human MCF7 cells assessed as heart weight at 2.5 to 10 mg/kg, ip administered for 34 days; assay type: organism-based; conditions: in vivo, 816 h, dose 2.5-10 mg/kg, time 34 day; outline: as §1
[8] = test system: MCF7; assay: Induction apoptosis in human MCF7 cells assessed as necrotic cells at 1.25 uM incubated for 24 hrs by Annexin-FTTC/PI staining based flow cytometric analysis (reference value: 0.11%); assay type: functional
[9] = test system: MCF7; assay: Induction apoptosis in human MCF7 cells assessed as early apoptotic cells at 2.5 uM incubated for 24 hrs by Annexin-FTTC/PI staining based flow cytometric analysis (reference value: 0.28%); assay type: functional
[10] = Toxicity in nude BALB/c mouse xenografted with human MCF7 cells assessed as spleen weight at 2.5 to 10 mg/kg, ip administered for 34 days; assay type: organism-based; conditions: in vivo, 816 h, dose 2.5-10 mg/kg, time 34 day; outline: as §1
[11] = test system: MCF7; assay: Antiinvasive activity in human MCF7 cells assessed as reduction in cell migration by microscopic method; assay type: functional, cell-based; conditions: dose […], time 24-48 hrs
Outline: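 Scratch assay: MCF-7 seeded 300,000 cells/well, grown 24 h at 37 °C/5% CO2, then a cross-shaped scrape was made through the monolayer with a pipet tip. Cells were exposed to 5, 2.5, 1.25, 0.625, 0.3125 μM compound or DMSO control. Wounded areas were photographed by microscopy at 0, 24 and 48 h.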

[12] = Toxicity in nude BALB/c mouse xenografted with human MCF7 cells assessed as kidney weight at 2.5 to 10 mg/kg, ip administered for 34 days; assay type: organism-based; conditions: in vivo, 816 h, dose 2.5-10 mg/kg, time 34 day; outline: as §1
[13] = test system: MCF7; assay: Induction of cell cycle arrest in human MCF7 cells assessed as accumulation at G0/G1 phase at 0.625 to 10 uM after 48 hrs by propidium iodide staining based flow cytometric analysis (reference value: 75.7%); assay type: functional; conditions: dose 0.625-10 µM
Outline: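 MCF-7 cells, 2 × 10^5/well, were pre-grown 12 h, then treated with 10, 5, 2.5, 1.25, 0.625 μM compound or DMSO. Cells were fixed in 75% ethanol at −20 °C overnight. Staining was 50 μg/mL PI with RNase A, 30 min at room temperature in the dark. Flow cytometry collected 10,000 events; phase distribution was determined.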

[14] = test system: MCF7; assay: Cytotoxicity against human MCF7 cells assessed as reduction in cell viability after 48 hrs by MTT assay; assay type: functional, cell-based; conditions: MCF7, 48 h
Outline: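 MTT assay: cells seeded at 5.0 × 10³/well, grown 12 h, then exposed to graded compound concentrations for 48 h at 37 °C/5% CO2. 2.5 mg/mL MTT was added for 4 h, formazan dissolved in DMSO, and absorbance read at 570 nm. Each dose in triplicate; IC50 from percent survival versus negative control.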

[15] = Toxicity in nude BALB/c mouse xenografted with human MCF7 cells assessed as lung weight at 2.5 to 10 mg/kg, ip administered for 34 days; assay type: organism-based; conditions: in vivo, 816 h, dose 2.5-10 mg/kg, time 34 day
[16] = test system: MCF7; assay: Antitumour activity against human MCF7 cells xenografted in ip dosed nude BALB/c mouse assessed as tumour growth inhibition administered for 34 days; assay type: functional, organism-based; conditions: dose 2.5-10 mg/kg, time 34.0 day
[17] = test system: MCF7; assay: Binding affinity to wild type PDGFRbeta promoter (unknown origin) in human MCF7 cells assessed as down regulation of PDGFRbeta expression at 1.25 to 20 uM after 12 hrs; conditions: dose 1.25-20 µM
[18] = test system: MCF7; assay: Antitumour activity against human MCF7 cells xenografted in nude BALB/c mouse assessed as tumour volume at 10 mg/kg, ip administered for 34 days (reference value: 1530 mm3); assay type: functional; conditions: time 34 day
[19] = Binding affinity to 5'-biotin-d [GCGTCCACCCTCCCTGCCCCGCCGCCCCCCCITCTCCCAGC]-3' i-motif DNA (unknown origin) assessed as change in melting temperature at 10 uM by CD spectroscopy
Outline: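 Oligomer 2 µM in BPES buffer pH 5.5, heated to 95 °C for 5 min, cooled slowly and held at 4 °C overnight. Ligand 10 µM. CD ellipticity followed at 288 nm from 25–95 °C (1 mm cuvette); Tm derived, ΔTm against DNA alone.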

[20] = test system: MCF7; assay: Binding affinity to wild type PDGFRbeta promoter (unknown origin) in human MCF7 cells assessed as down regulation of PDGFRbeta mRNA expression at 1.25 to 20 uM after 12 hrs by RT-PCR analysis; assay type: cell-based; conditions: dose 1.25-20 µM
[21] = test system: MCF7; assay: Induction apoptosis in human MCF7 cells assessed as late apoptotic cells at 1.25 uM incubated for 24 hrs by Annexin-FTTC/PI staining based flow cytometric analysis (reference value: 0%); assay type: functional
[22] = test system: MCF7; assay: Induction apoptosis in human MCF7 cells assessed as early apoptotic cells at 1.25 uM incubated for 24 hrs by Annexin-FTTC/PI staining based flow cytometric analysis (reference value: 0.28%); assay type: functional

SMILES: Cc1ccc2c(c1)c(=O)c1cc(C(=O)NCCCN(C)CCCN3C(=O)c4cccc5c(N6CCN(C)CC6)ccc(c45)C3=O)ccc1n2-c1ccc(C(=O)NCCCN(C)CCCN2C(=O)c3cccc4c(N5CCN(C)CC5)ccc(c34)C2=O)cc1
- inhibition in vivo at 5 mg/kg [1]: 47.6%
- Activity [2]: 0.49%
- Activity [3]: Non-Toxic
- Activity [4]: Dose-dependent effect
- inhibition in vivo at 10 mg/kg [5]: 56.5%
- IC50 [6]: 2.74 µM
- Activity [7]: Non-Toxic
- Activity [8]: 0.43%
- Activity [9]: 26.1%
- Activity [10]: Non-Toxic
- Activity [11]: Dose-dependent effect
- Activity [12]: Non-Toxic
- Activity [13]: 48.1%
- IC50 [14]: 4.69 µM
- Activity [15]: Non-Toxic
- Activity [16]: Dose-dependent effect
- Activity [17]: Dose-dependent effect
- Activity [18]: 640.2 mm3
- ΔTm [19]: -16.7 °C
- Activity [20]: Dose-dependent effect
- Activity [21]: 0.8%
- Activity [22]: 7.38%
